Measurements published in the EternaBench riboswitch data.

Test system: MS2 coat protein
Experiment: apparent Kd, MS2 coat protein; higher = weaker binding; RNA-MaP array; FMN 200 µM where present
How it was run: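 Stalled E. coli RNA polymerase transcribed the designs on Illumina sequencing-chip clusters. SNAP-549-labelled MS2 coat protein was titrated from 0.7 or 1.5 nM, doubling to 3 µM, without and then with constant ligand, in 100 mM Tris-HCl pH 7.5, 80 mM KCl, 4 mM MgCl2, BSA, DTT, yeast tRNA and Tween-20. Per-cluster binding curves were fitted to green signal normalised to red-channel RNA signal and control-cluster median Fmax. The apparent Kd is the median of the filtered fits.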

[1] = designed as: ON switch for flavin mononucleotide, no ligand
[2] = ligand present: flavin mononucleotide, designed as: ON switch for flavin mononucleotide
[3] = designed as: OFF switch for flavin mononucleotide, no ligand
[4] = ligand present: flavin mononucleotide, designed as: OFF switch for flavin mononucleotide

Row | Sequence | apparent Kd [1] | apparent Kd [2] | apparent Kd [3] | apparent Kd [4]
1 | UGGUACUAGGGAGGAUAUGGGAAGAUACAUGAGGAUCACCCAUGUUUAAGCAUGCCGAGAGGCAACUAGAAGGCCCUAGUACCU | 357 nM | 18 nM | – | –
2 | UUGCUACAUGAGGAUCACCCAUGUCAGGAUAUUGUGUAUACCGUGGAAGCUGUGUCGAUAAGAAGGGACUGUCU | – | – | 26.6 nM | 30.5 nM
3 | CGGCGCUGUCGAGAGGAUAUGCGGUGAUGGACAUGAGGAUCACCCAUGUUAGCGAUAGCAUCACGGUAGAAGGCUCUUACGCCUG | 378 nM | 174 nM | – | –
4 | AACAUGUGAGGAUAUUGAUUGGAGACGUGGAGACCGCUAAUUAAGAAGGUACAUGAGGAUCACCCAUGUCCCAU | – | – | 215 nM | 231 nM
5 | AUCAGCUUGACAGGAUAUACAUGUCAGCGAAAGCUGACUAUCUUAAUAACAUGAGGAUCACCCAUGUAGAAGGGUCGAGCUGAU | – | – | 16.9 nM | 26.4 nM
6 | UUGUACAUAGGAUAUAGUUGUUUGUACAUGAGGAUCACCCAUGUUAUGUAUGUUUUGCUUCUAGAAGGAUGUUGUU | – | – | 33.2 nM | 24.4 nM
7 | UAAUAAUAGCAAGGAUAUAGUUAUUAUAAUAUACUAGAAGGUGCACAUGAGGAUCACCCAUGUUUUAUAAUUUGUAAUUUAAAU | – | – | 29 nM | 22.4 nM
8 | CAUGUCCUCACAGGAUAUGCACCACUUUGUGGUGCAGAAGGGUGAAUACAUGAGGAUCACCCAUGUGGACAUGAUAUAUUUAAG | 1200 nM | 75.4 nM | – | –
9 | UAUUUAUUAGAGAAGGUACAUACAAUUAACAACAUACAUGAGGAUCACCCAUGUUGGUGAAUAAGUAAGGAUAUUUAAUACUUU | – | – | 31.3 nM | 17.6 nM
10 | GACUUGGCUACAUGAGGAUCACCCAUGUUUGACUGGAUCGAUCAGGAUAUAGUGAUUUGCAACAAUUAGAAGGGAUAUUUACGG | 49.8 nM | 51.6 nM | – | –
11 | CGGAGGUCAGGAUAUGCAUGGCGGGACUUGCGUCGUGGCGUGCAGAAGGGACAUGAGGAUCACCCAUGUGGAGA | – | – | 83.2 nM | 259 nM
12 | GGUUGUCAUCGUCAUCCUUUCUGUACAUGAGGAUCACCCAUGUAGGAUAUGCUGCUCUCGGUGUGGCAGAAGGGCGUGUGUGUU | – | – | 40.5 nM | 50.2 nM
13 | AUGUGGUGCGUAGGAUAUCAUUGAAGAAAACCCUGAGAAGGACGUGAGGACAUGAGGAUCACCCAUGUGGAUCACCCAUGUCAU | – | – | 315 nM | 282 nM
14 | AUAAUGCGAGGAUAUACAUGAGGAUCACCCAUGUAAUUCAAUCGGAGAGCCACAUUUCGUAGAAGGUGCAUUAA | – | – | 15.7 nM | 21.4 nM
15 | CGAUAUUAUGUCAGGAUAUACAUUGCGAAAGCAAUGUAGAAGGGACAUGAGGAUCACCCAUGUUCCUACUAUCG | – | – | 12.3 nM | 15.7 nM
16 | GAAUUAUUGAUCCAAUUUUACAACAUGAGGAUCACCCAUGUGCAGGAUAUCGUGUGUUUUAUAUUCGAGAAGGGCAAGAACUUU | – | – | 141 nM | 300 nM
17 | UUAUGUUAUGUAGGAUAUCACUUUAAUUGAUUAAUAUAUGAAUAUUGAAUUUGAGAAGGACAUUUACAUGAGGAUCACCCAUGU | – | – | 16.2 nM | 13.6 nM
18 | UGUCCGGUCAUAGGAUAUGACAUGAGGAUCACCCAUGUCUGCUUGGCUUGACCGUUGAUCCAUUGUCAGAAGGGUGCCGUUACA | – | – | 43.2 nM | 63.1 nM
19 | GUCGGCUCGUGAGGAUAUACAACACUGCUUCGGCAGUGUAUUAAGAUCACAUGAGGAUCACCCAUGUAGAAGGCACGAGCUGAU | – | – | 13.8 nM | 221 nM

Row | Sequence | apparent Kd [1] | apparent Kd [2] | apparent Kd [3] | apparent Kd [4]
20 | GUCAGCUCGUGAGGAUAUACAACAUUGCUUCGGCAGUGUAUUAAGAUCACAUGAGGAUCACCCAUGUAGAAGGCACGAGCUGAU | – | – | 14.1 nM | 243 nM
21 | CAAUCUCAGAUAGGAUAUAUAGGAUAACUUAAGACCUAACAUGAGGAUCACCCAUGUGAUUAUUCGUAGAAGGAUCAUUGAACU | 226 nM | 244 nM | – | –
22 | UCAUACAUUCGAGGAUAUCGGUGAGAAAUCUUUCGAGAAGGCGAUUCAUGAUUUAUUAUCCUGGACAUGAGGAUCACCCAUGUA | 85.3 nM | 65.5 nM | – | –
23 | UAAUCUGGUCAGGAUAUCGGUGCACAGUGCACAGGAGAAGGGACCACAUGAGGAUCACCCAUGUAGGCUCUCCU | – | – | 17.8 nM | 24.4 nM
24 | CUGUCGAUAUCAGGAUAUCGUUUACAUACAUGAGGAUCACCCAUGUAGAUGAUCAGCCUAAUAUACGAGAAGGGAUAACGAUAG | 10.2 nM | 9.04 nM | – | –
25 | GGAUAGGACAGAGGAUAUACGUGCUAGAGAUACUAGCAAAAUUUCCUCACAUGAGGAUCACCCAUGUAGAAGGCUGUACUAUCG | – | – | 15.2 nM | 202 nM
26 | GGUAUCCGGCAGGAUAUUGUGAGAAUCUGUAAGCGAGAAGGGCCAACAUGAGGAUCACCCAUGUACCAUUGAGA | – | – | 52.3 nM | 45.1 nM
27 | AUCGUGUUAGGAUAUACACGACGCUGGGUAGCUAGCGGAGGGUAGAAGGGACAUGAGGAUCACCCAUGUUCGGG | – | – | 157 nM | 282 nM
28 | GUUUUCGCAUGAGGAUAUGCUCGCAUUUUAAGAGCAGAAGGUAUGUCUUUAGACAUGAGGAUCACCCAUGUAUUUAUCAUUGAA | – | 28.2 nM | – | –
29 | AGGUAACAUGAGGAUCACCCAUGUCAGGAUAUCAGUAAGAUGAGUAUAGAAGAGAGUAUGAGAAGGGACUAUAU | – | – | 31 nM | 25.6 nM
30 | GGACGUCACAUUAACAUGAGGAUCACCCAUGUGAAAACACAUGAGGAUAUGGAUCCUAAUUGGAUCCAGAAGGCAUGGACGUCC | – | 6.6 nM | – | –
31 | AUGCUUCACACAGGAUAUUACAACAUGAGGAUCACCCAUGUACAUGACAUGACGAUCACGCAUGUUAAGAAGGGUGUGAAGCAU | – | – | 587 nM | 449 nM
32 | GCCUUAUCCGUCAGGAUAUACAUUUUUUUGUUGUUGUAGAAGGGACAUGAGGAUCACCCAUGUACAUUACAUUG | – | – | 21.5 nM | 25.1 nM
33 | UGUGUGAGACAGGAUAUGCCGGAUAUAGUACUGGUAGAAGGGUCUACAUGAGGAUCACCCAUGUGGCCGGCCGG | – | – | 16.8 nM | 25 nM
34 | CUAUGCGGAAUAGGAUAUUCGUUCAUGAGGAUAGAAGAAGGGUUACAUGAGGAUCACCCAUGUAUGCACAUGAGGAUCCCUUAG | – | – | 252 nM | 228 nM
35 | UGAUAGGACAGAGGAUAUACAGAUAGGAUCUACUAUCAAACAAUCCUCACAUGAGGAUCACCCAUGUAGAAGGCUGUCCUAUCU | – | – | 106 nM | 888 nM
36 | UUACUAUUGGAGAAGGGUCGAUCAUAUAGAAUGGCAGGAUAUCCAACAUGAGGAUCACCCAUGUUUCACCCAUAUGAGGAUCAC | – | – | 116 nM | 44.9 nM
37 | UGUGUGAGACAGGAUAUGCCGGAUGAAUUGCUGGUAGAAGGGUCUACAUGAGGAUCACCCAUGUGGCCGGUUGG | – | – | 16.8 nM | 24.8 nM
38 | GUGCACACUCGAGGAUAUCGGAGUUUUCUCCUUCGAGAAGGCGAUUCGUGCCGUGUUAUUCUGGACAUGAGGAUCACCCAUGUG | 110 nM | 36.5 nM | – | –

Row | Sequence | apparent Kd [1] | apparent Kd [2] | apparent Kd [3] | apparent Kd [4]
39 | CCUAAGGACACAGGAUAUAGCGUGGUGGCUGGGCUCCCACGGCGAGCGGCGCUAGAAGGGUGACCACAUGAGGAUCACCCAUGU | 538 nM | 148 nM | – | –
40 | UGUGUGUGGCAGGAUAUGCCGGUAGUAGGACGGGUAGAAGGGUCUACAUGAGGAUCACCCAUGUGGCCGGUUGG | – | – | 17.7 nM | 17.7 nM
41 | UAGUCGGAGACAGGAUAUGUGACUGCAUAGUGCACAGAAGGGUCUACAUGAGGAUCACCCAUGUCACCGACCACCAAACAACAA | 552 nM | 33.3 nM | – | –
42 | GUGGUCAGACAUGAGGAUCACCCAUGUGGAAUAAAUAAGGUCAAGGAUAUUCAAUAUAGGAUAUAGAAGAAGGUGAGGUUGGUG | 136 nM | 188 nM | – | –
43 | CGCUGGUGACAGCAUCCAUCAAAACAUGAGGAUCACCCAUGUAGAAGGCUGUACGGUUACCGUACAGAGGAUAUACAAUGAUGU | – | – | 16 nM | 27.2 nM
44 | UUCGCACAUGAGGAUCACCCAUGUCAGGAUAUUGUGGUGGGAACAACUGGGAAACGCACGAGAAGGGACACACA | – | – | 36.2 nM | 32.2 nM
45 | GUCAUGUCAGGAUAUUUUGGUCAACUCAUCGGUCGACCCUAAGAGAAGGGACAUGAGGAUCACCCAUGUUCGCA | – | – | 26.8 nM | 77.8 nM
46 | GAGCUAUGAGGAUAUGCAUAUAUGCGGUUUCGUGUGGUACUACAUGAGGAUCACCCAUGUAGAAGGCGUGGCUG | – | – | 17.2 nM | 17 nM
47 | AUUGUGUGAGGAUAUUAAUAGUAAAUGAAUAGAAUUGUGAUUGAGAAGGCACAUGAGGAUCACCCAUGUUCCUU | – | – | 19 nM | 17.4 nM
48 | GCGACGGCGAAAGGAUAUCAAAAUCAACAGUGUUGAGAAGGUUCUCCGAGGGUCGCACAUGAGGAUCACCCAUGUCGCGAAUCU | 13.1 nM | 10.3 nM | – | –
49 | GCUGCGCGAGGAUAUGCGGUUCGCGCUGUGGCCCGUGGCGCACAUGAGGAUCACCCAUGUAGAAGGCGUGCGGG | – | – | 12.2 nM | 13.1 nM
50 | UAGUGAUUGCAAGGAUAUGCUAGUUUUUAUUUGUGUUUGAUAUCUAACAUGAGGAUCACCCAUGUGCAGAAGGUGCUUGAUUUG | 87.8 nM | 107 nM | – | –
51 | CCGAAUAUGCAGGAUAUCGUAUCGGAAACGAUACGAGAAGGGUAAACAUGAGGAUCACCCAUGUUCCUUAACGG | – | – | 20.6 nM | 22.2 nM
52 | UGGAUGUAAGAGAAGGAGGACUUCAUGAGGAUCACCCAUGUGUUAGUACUUAGGAUAUUUGACAACAUGAGGAUCACCCAUGUC | 75.6 nM | 67.8 nM | – | –
53 | AGGGAGUGAGGAUAUGCUGCUCGUCACUUGCGUGAUGAGUAGCAGAAGGUACAUGAGGAUCACCCAUGUAAAAA | – | – | 28.4 nM | 19 nM
54 | CUUCUGUGAGGAUAUGUUAGUUCCCAGCAAAUCGCUGGGAGACAGAAGGCACAUGAGGAUCACCCAUGUGGGCG | – | – | 39.2 nM | 221 nM
55 | AAGAAGUCAGGAUAUGCAUGGCGGGACUUGCGUCGUGGCGUGCAGAAGGGACAUGAGGAUCACCCAUGUAAAGG | – | – | 151 nM | 180 nM
56 | GGGUACAUCGGAGGAUAUCAUGUAAAUACAUGAGGAUCACCCAUGUCGAUGGAGACAUCGGAGAUUGAGAAGGCCGAUGUACUG | 169 nM | 8.5 nM | – | –
